What was measured:
Rattus norvegicus [1] = assay: Antiinflammatory activity in rat assessed as reduction in carrageenan-induced paw edema at 9 mg/kg, ip administered 1 hr before carrageenan challenge measured after 2 hrs; assay type: functional; design: unit not given here; settings: route intraperitoneal
Method in brief: (§1)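 Adult rats of either sex (150–200 g), randomly grouped. Compounds were dissolved in DMSO and given i.p. at 9 mg/kg; indomethacin was given at 10 mg/kg; controls received DMSO i.p. Dosing was 1 h before 100 ul of 1% carrageenan in saline injected subplantar into the right hind paw. Paw volume was measured by planimeter before and at 1, 2, 3 and 4 h. Values are mean ± S.E., analysed by one-way ANOVA with LSD.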

Rattus norvegicus [2] = assay: Antiinflammatory activity in rat assessed as reduction in carrageenan-induced paw edema at 9 mg/kg, ip administered 1 hr before carrageenan challenge measured after 3 hrs; assay type: functional; design: unit not given here; settings: route intraperitoneal; method in brief: as §1
Rattus norvegicus [3] = assay: Gastrointestinal toxicity in Wistar rat assessed as ulcerogenic effect at 9 mg/kg, po after 7 hrs; assay type: organism-based; design: dose 9 mg/kg, route oral; settings: in vivo
Method in brief: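 Male Wistar rats, 150–175 g, groups of 5, fasted 48 h, then given 9 mg/kg orally as an aqueous suspension (10 mL/kg). Killed 7 h later. Stomachs were opened along the greater curvature and inspected for irritation, scored as number of ulcers, ulcer severity and number of rats with ulcers per 5. Ethanol control, indomethacin reference. Reported as mean ± S.E.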

Mus musculus [4] = assay: Analgesic activity in mouse assessed as reaction time administered 1 hr before test measured after 2 hrs by hot plate test; assay type: functional
Method in brief: (§2)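 Hot-plate test in adult mice (20–25 g), plate at 52 °C (±0.1 °C). Vehicle, compounds or tramadol (20 mg/Kg b wt) were given 60 min before testing. Latency to lick a hind paw or jump was recorded before dosing and at 1 and 2 h after. Values are mean ± S.E. of six animals per group, with Dunnett's test against control.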

Mus musculus [5] = assay: Analgesic activity in mouse assessed as reaction time administered 1 hr before test measured after 1 hr by hot plate test; assay type: functional; method in brief: as §2
Rattus norvegicus [6] = assay: Antiinflammatory activity in rat assessed as reduction in carrageenan-induced paw edema at 9 mg/kg, ip administered 1 hr before carrageenan challenge measured after 1 hr; assay type: functional; design: unit not given here; settings: route intraperitoneal; method in brief: as §1
Mus musculus [7] = assay: Analgesic activity in mouse assessed as reaction time at 20 mg/kg administered 1 hr before test measured after 2 hrs by hot plate test; assay type: functional; method in brief: as §2
Mus musculus [8] = assay: Analgesic activity in mouse assessed as reaction time at 20 mg/kg administered 1 hr before test measured after 1 hr by hot plate test; assay type: functional; method in brief: as §2

## N#Cc1c(-c2ccccc2O)cc(-c2ccc(N3C(=O)c4ccccc4NC34CCCCC4)cc2)[nH]c1=N
Rattus norvegicus [1]
  Activity: 66.6
Rattus norvegicus [2]
  Activity: 68.6
Rattus norvegicus [3]
  UI: 2
Mus musculus [4]
  Time: 18.4 s
Mus musculus [5]
  Time: 14.6 s
Rattus norvegicus [6]
  Activity: 61

## CC(=O)c1ccc(N2C(=O)c3ccccc3NC23CCCCC3)cc1
Rattus norvegicus [1]
  Activity: 80.9
Rattus norvegicus [2]
  Activity: 81.5
Mus musculus [4]
  Time: 17 s
Mus musculus [5]
  Time: 9.1 s
Rattus norvegicus [6]
  Activity: 54.6

## NNC(=O)c1ccc(N2C(=O)c3ccccc3NC23CCCCC3)cc1
Rattus norvegicus [1]
  Activity: 85.7
Rattus norvegicus [2]
  Activity: 82.1
Mus musculus [4]
  Time: 17 s
Mus musculus [5]
  Time: 9.4 s
Rattus norvegicus [6]
  Activity: 57.5

## O=C(NN1C(=O)CN(C2CCCCC2)C1=S)c1ccc(N2C(=O)c3ccccc3NC23CCCCC3)cc1
Rattus norvegicus [1]
  Activity: 66.7
Rattus norvegicus [2]
  Activity: 77.2
Mus musculus [4]
  Time: 13 s
Mus musculus [5]
  Time: 8.9 s
Rattus norvegicus [6]
  Activity: 54.9

## COc1ccc(/C=N/NC(=O)c2ccc(N3C(=O)c4ccccc4NC34CCCCC4)cc2)cc1
Rattus norvegicus [1]
  Activity: 88
Rattus norvegicus [2]
  Activity: 88.7
Mus musculus [4]
  Time: 16.9 s
Mus musculus [5]
  Time: 13.3 s
Rattus norvegicus [6]
  Activity: 72.4

## NS(=O)(=O)c1ccc(N2C(=O)c3ccccc3NC23CCCCC3)cc1
Rattus norvegicus [1]
  Activity: 78.9
Rattus norvegicus [2]
  Activity: 87.7
Mus musculus [4]
  Time: 17.5 s
Mus musculus [5]
  Time: 9.5 s
Rattus norvegicus [6]
  Activity: 57.7

## CCC(=S)NS(=O)(=O)c1ccc(N2C(=O)c3ccccc3NC23CCCCC3)cc1
Rattus norvegicus [1]
  Activity: 83.4
Rattus norvegicus [2]
  Activity: 88.6
Mus musculus [4]
  Time: 19.1 s
Mus musculus [5]
  Time: 11 s
Rattus norvegicus [6]
  Activity: 67.5

## O=C1c2ccccc2NC2(CCCCC2)N1c1ccc(S(=O)(=O)Nc2ncccn2)cc1
Rattus norvegicus [1]
  Activity: 74.1
Rattus norvegicus [2]
  Activity: 80.1
Rattus norvegicus [3]
  UI: 0.6
Mus musculus [4]
  Time: 21.6 s
Mus musculus [5]
  Time: 19.8 s
Rattus norvegicus [6]
  Activity: 60.4

## O=C1c2ccccc2NC2(CCCCC2)N1c1ccc(C2=NN(c3ccccc3)C(c3ccco3)C2)cc1 (centres undefined)
Rattus norvegicus [1]
  Activity: 79.1
Rattus norvegicus [2]
  Activity: 82.5
Mus musculus [4]
  Time: 10.9 s
Mus musculus [5]
  Time: 9.2 s
Rattus norvegicus [6]
  Activity: 52.2

## O=C(/C=C/c1ccco1)c1ccc(N2C(=O)c3ccccc3NC23CCCCC3)cc1
Rattus norvegicus [1]
  Activity: 93.8
Rattus norvegicus [2]
  Activity: 94.8
Mus musculus [4]
  Time: 17.1 s
Mus musculus [5]
  Time: 9.6 s
Rattus norvegicus [6]
  Activity: 60.4

## CN(C)c1ccc(C2CC(c3ccc(N4C(=O)c5ccccc5NC45CCCCC5)cc3)=NN2c2ccccc2)cc1 (centres undefined)
Rattus norvegicus [1]
  Activity: 65.4
Rattus norvegicus [2]
  Activity: 66.4
Rattus norvegicus [3]
  UI: 10.4
Mus musculus [4]
  Time: 20.5 s
Mus musculus [5]
  Time: 15 s
Rattus norvegicus [6]
  Activity: 57.9

## O=C(NN1C(=O)CC(=O)N(C2CCCCC2)C1=S)c1ccc(N2C(=O)c3ccccc3NC23CCCCC3)cc1
Rattus norvegicus [1]
  Activity: 79.3
Rattus norvegicus [2]
  Activity: 85.1
Mus musculus [4]
  Time: 17.1 s
Mus musculus [5]
  Time: 9.4 s
Rattus norvegicus [6]
  Activity: 61.7

## N#Cc1c(-c2ccc(F)cc2)cc(-c2ccc(N3C(=O)c4ccccc4NC34CCCCC4)cc2)[nH]c1=O
Rattus norvegicus [1]
  Activity: 74.6
Rattus norvegicus [2]
  Activity: 88
Mus musculus [4]
  Time: 13.5 s
Mus musculus [5]
  Time: 11.8 s
Rattus norvegicus [6]
  Activity: 85.4

## COc1ccc2c(c1)c(CC(=O)O)c(C)n2C(=O)c1ccc(Cl)cc1 [INDOMETHACIN]
Rattus norvegicus [3]
  UI: 9.8

## COc1cccc(C2(O)CCCCC2CN(C)C)c1 (centres undefined) [TRAMADOL]
Mus musculus [7]
  Time: 18.2 s
Mus musculus [8]
  Time: 17.6 s

## CC(=O)N1N=C(c2ccc(N3C(=O)c4ccccc4NC34CCCCC4)cc2)CC1c1ccco1 (centres undefined)
Rattus norvegicus [1]
  Activity: 88.7
Rattus norvegicus [2]
  Activity: 83.5
Mus musculus [4]
  Time: 17 s
Mus musculus [5]
  Time: 9.5 s
Rattus norvegicus [6]
  Activity: 49.9

## O=C(NN1C(=O)CSC1c1cccs1)c1ccc(N2C(=O)c3ccccc3NC23CCCCC3)cc1 (centres undefined)
Rattus norvegicus [1]
  Activity: 65.1
Rattus norvegicus [2]
  Activity: 55.9
Rattus norvegicus [3]
  UI: 0.4
Mus musculus [4]
  Time: 18.4 s
Mus musculus [5]
  Time: 21 s
Rattus norvegicus [6]
  Activity: 56.2

## CCOC(=O)c1ccc(N2C(=O)c3ccccc3NC23CCCCC3)cc1
Rattus norvegicus [1]
  Activity: 59.6
Rattus norvegicus [2]
  Activity: 67.8
Mus musculus [4]
  Time: 14.6 s
Mus musculus [5]
  Time: 12 s
Rattus norvegicus [6]
  Activity: 44.2

## N#Cc1c(-c2ccc(F)cc2)cc(-c2ccc(N3C(=O)c4ccccc4NC34CCCCC4)cc2)[nH]c1=N
Rattus norvegicus [1]
  Activity: 78.2
Rattus norvegicus [2]
  Activity: 81.3
Rattus norvegicus [3]
  UI: 3.2
Mus musculus [4]
  Time: 17.8 s
Mus musculus [5]
  Time: 24.1 s
Rattus norvegicus [6]
  Activity: 66.4

## N#Cc1c(-c2ccccc2O)cc(-c2ccc(N3C(=O)c4ccccc4NC34CCCCC4)cc2)[nH]c1=O
Rattus norvegicus [1]
  Activity: 71.8
Rattus norvegicus [2]
  Activity: 76.4
Rattus norvegicus [3]
  UI: 0
Mus musculus [4]
  Time: 19.4 s
Mus musculus [5]
  Time: 24.9 s
Rattus norvegicus [6]
  Activity: 49.4

## O=C(NNC(=S)NC1CCCCC1)c1ccc(N2C(=O)c3ccccc3NC23CCCCC3)cc1
Rattus norvegicus [1]
  Activity: 82.1
Rattus norvegicus [2]
  Activity: 83.9
Mus musculus [4]
  Time: 17.2 s
Mus musculus [5]
  Time: 9.3 s
Rattus norvegicus [6]
  Activity: 65.1

From ChEMBL document CHEMBL1165850, “Synthesis, biological evaluation and molecular docking of novel series of spiro [(2H,3H) quinazoline-2,1'- cyclohexan]-4(1H)-one derivatives as anti-inflammatory and analgesic agents” (Eur J Med Chem, 2010)
